Experimental findings from the EternaBench riboswitch data are described below.

The data set concerns MS2 coat protein. Put plainly: apparent Kd, MS2 coat protein; higher = weaker binding; RNA-MaP array; FMN 200 µM where present. Summed up: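 Two titrations, one without ligand and one with constant ligand, were run with SNAP-549-labelled MS2 coat protein from 0.7 or 1.5 nM, doubling to 3 µM. The targets were designs transcribed by stalled E. coli RNA polymerase on Illumina sequencing-chip clusters, in 100 mM Tris-HCl pH 7.5, 80 mM KCl, 4 mM MgCl2, BSA, DTT, yeast tRNA and Tween-20. The apparent Kd is the median of filtered per-cluster binding-curve fits, with green signal normalised to red-channel RNA signal and control-cluster median Fmax.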

Where [1] appears, read: designed as: OFF switch for flavin mononucleotide, no ligand.
Setting [2] is: ligand present: flavin mononucleotide, designed as: OFF switch for flavin mononucleotide.
The mark [3] stands for this setting: designed as: ON switch for flavin mononucleotide, no ligand.
[4] abbreviates: ligand present: flavin mononucleotide, designed as: ON switch for flavin mononucleotide.

For the sequence “GGUGGACAUGAGGAUCACCCAUGUGAGGAUAUCGGCCGGCUAGUGGCGGCUGGCUUCUCGAGAAGGCGCAUAGU”, the “apparent Kd” value came out at 47.2 nM under setting [1] and 62.9 nM under setting [2].
For “GACUUUUCUGAGGAUAUUGCAUCAUACGAUUUAUAAGAAGGCAGAACAUGAGGAUCACCCAUGUGGGUUUUUAG”, the “apparent Kd” value is, setting by setting: under setting [1], 41.7 nM; under setting [2], 91.1 nM.
With “CGUAACUGCAUAGGAUAUUGAUACAUGAGGAUCACCCAUGUUUUUCGGAUUAUAUAUAUACUUAGCAAGAAGGAUGGAGUUACG”, the “apparent Kd” value is, setting by setting: under setting [3], 9.3 nM; under setting [4], 5.74 nM.
As for “GUCGUUUAUGUAGGAUAUGCGAGGCGAGCCUAAGCAGAAGGACAUGAGGAUCACCCAUGUAUUGCGGUCUGCGUUCAGAUCGCU”, the “apparent Kd” value by setting is: under setting [1], 45 nM; under setting [2], 174 nM.
For “UUCCUCGUUGUGAGGAUAUCGUCCUCUUUUUGUUACGAGAAGGCACAUGAGGAUCACCCAUGUUUCUUGAUGUU”, in that order: 16.7 nM and 42.3 nM.
Regarding “AGUCAGACAGGAUAUACGUGAGUGGAAAAAGUAUGUCCACUACAUGAGGAUCACCCAUGUAGAAGGGUCUGACA”, the “apparent Kd” value runs as follows: under setting [1], 17.7 nM; under setting [2], 14.7 nM.
Consider “ACGUGUCGUGUAGGAUAUGACACAGGAAACUGGUCAGAAGGACAUGAGGAUCACCCAUGUAGAGUGUGUAAGGAUGACGUAUGC”, for which the “apparent Kd” value turned out to be 52 nM under setting [1] and 199 nM under setting [2].
For “AAAAAGGCAGGAUAUACAAAAAAAUUUUUAAAAAAAAAAAAACAUGAGGAUCACCCAUGUAGAAGGGCCAAAAA”, in that order: 54.2 nM and 51.7 nM.
For “UUUUAACAUGAGGAUCACCCAUGUGAGGAUAUCGAAAUUUAUAUUUAUAUUAAUUUUACGAGAAGGCACAUUUU”, in that order: 112 nM and 125 nM.
On to “UAAACAUGAGGAUCACCCAUGUAAAGAUCGGUAGUAGAGAGUGAGGAUAUACUAAAUUUUAUGGAGUAGAAGGCACUGGGUUCU”, for which the “apparent Kd” value turned out to be 40.1 nM under setting [3] and 32.3 nM under setting [4].
For “GUCAAGUGAGGAUAUGAUUGUACAACAGACUAGCAUCUGCAUCAGAAGGCACAUGAGGAUCACCCAUGUUUGUC”, the “apparent Kd” value reads like this: under setting [1], 17.5 nM; under setting [2], 17.7 nM.
In the case of “AUUCUAAUAGCAGGAUAUCCCAGUAUCCUAAGUCAAAAGUUUUUGACAUGAGGAUCACCCAUGUGGGAGAAGGGCUCUGGAUAA”, the “apparent Kd” value runs as follows: under setting [1], 111 nM; under setting [2], 65.8 nM.
Consider “GAACGGUGAGCAGGAUAUCCACAUUGUCUCCUACAUGAGGAUCACCCAUGUGGAGAAGGGUUUAUAAGUUCGUGUAUACUCAAC”, for which the “apparent Kd” value under setting [1] was 6.35 nM and the “apparent Kd” value under setting [2] came out at 6.9 nM.
“AUUUAUGGCCAGAAGGACAUGAGGAUCACCCAUGUAGGAUAUGGACGAUUUUGCUUGGCGGUUCGUUUAGGAAGCACCGGUGGU”: the “apparent Kd” value under setting [3] was 23.8 nM and the “apparent Kd” value under setting [4] stood at 7.18 nM.
As for “AUCUUUGACUUUACUAGAAUAGGGCAGGAUAUACAUGAGGAUCACCCAUGUUAAGCACGUAAGAGGUAGAAGGGCCCUUGUCAU”, the “apparent Kd” value by setting is: under setting [1], 16.1 nM; under setting [2], 13.6 nM.
For the sequence “AUGAGGUCAGGAUAUGCAUGGCGGGACUUGCGUCGUGGCGUGGAGAAGGGACAUGAGGAUCACCCAUGUGGAGC”, the “apparent Kd” value under setting [1] came to 56.6 nM and the “apparent Kd” value under setting [2] was 64.7 nM.
As to “UGUCGGAGCAGAGGAUAUUACAUGAGGAUCACCCAUGUAUGAACCAAUAGCUGGAAACAGCAAUGUAAGAAGGCUGUUCCGACA”, the “apparent Kd” value under setting [1] stood at 11.9 nM and the “apparent Kd” value under setting [2] amounted to 134 nM.
“CACCGCGACAACGCGGUGUCACAUGAGGAUCACCCAUGUUCACAGGAUAUGCGAUAGCCAACGAAGCAGAAGGGUGAUUACUUA”: the “apparent Kd” value amounted to 41.1 nM under setting [3] and 111 nM under setting [4].
For “CAGGACCUUGAGGAUAUGUGACGAUUAUCGUUCAUAGAAGGUAAGACAUGAGGAUCACCCAUGUCCUGGCAUAA”, the “apparent Kd” value worked out at 15.1 nM under setting [1] and 15.1 nM under setting [2].
As to “GCAGGAUAAGUGAGGAUAUACCUCUGGAUACAGAGGUAGAAGGCACAUGAGGAUCACCCAUGUCUAUCACCUGC”, the “apparent Kd” value came out at 16 nM under setting [1] and 41.3 nM under setting [2].
Consider “UUACUCAUGUAAGGAUAUGCAGCCGUUUCGGCUGCAGAAGGUACUAUAAUACAUGAGGAUCACCCAUGUCUUUUGAAUUUAGAC”, for which the “apparent Kd” value is 91.4 nM under setting [3] and 33.3 nM under setting [4].
As for “AAGGAUCGAGGAUAUACAUAGAUACAGAUACAUGUAGACCUACAUGAGGAUCACCCAUGUAGAAGGCGAUCCUA”, the “apparent Kd” value under setting [1] is 22.4 nM and the “apparent Kd” value under setting [2] is 54.7 nM.
Turning to “CGGCGGAAGCAGAAGGCAUGAACGGACAUGAGGAUCACCCAUGUUGGAAACUCAUGCCCGAAAGAUGAGGAUAUGCGUCCGGGU”, the “apparent Kd” value was 71.7 nM under setting [1] and 18.5 nM under setting [2].
The like results for “UGUAUAUAGGCAGGAUAUACAUGAAUAUAUAUGAUGUAGUAUGAUGUAACAUGAGGAUCACCCAUGUAGAAGGGCCAGUGUAUA” were, in that order, 73.8 nM and 144 nM.
For the sequence “GUGGUUGUCGUAGGAUAUGUAGGAUAUUCCUACAUGAGGAUCACCCAUGUUCGCAUGGAAGAAGGACGGAAGGACGAUGACCAA”, the “apparent Kd” value under setting [3] turned out to be 306 nM and the “apparent Kd” value under setting [4] was found to be 125 nM.
Take “AGAAAGUCAGGAUAUCAGAAACUAGUCGAAACGACUAGAAAUGAGAAGGGACAUGAGGAUCACCCAUGUAAGAA”: the “apparent Kd” value runs as follows: under setting [1], 29.7 nM; under setting [2], 43.4 nM.
For “CAGAGUUGGUAAGGAUAUCCCACAUUAUUCUGACCCGUGCAAGCUACAUGAGGAUCACCCAUGUGGGAGAAGGUGCGUUAAAGA”, in that order: 39 nM and 35 nM.
Consider “AACAGCUCGUCAGGAUAUAUUAUCUUUUAAUGUAUUAAUGUACAUGAGGAUCACCCAUGUUGUUUGUAGAAGGGACGAGCUGAA”, for which the “apparent Kd” value by setting is: under setting [1], 8.88 nM; under setting [2], 9.34 nM.
Regarding “GUUACAUGAGGAUCACCCAUGUAUGUGUGGGAGUAAGUGUCUUAGGAUAUCUAUUAUUUAAAUUAAGAGAAGGAAGAUUGUUGU”, the “apparent Kd” value under setting [3] amounted to 123 nM and the “apparent Kd” value under setting [4] is 137 nM.
Turning to “CCUCUACAUGAGGAUCACCCAUGUGAGGAUAUGCGAGGCACGCCCGAUGGGCGCGCCGGUAGAAGGCAUGUGGU”, the “apparent Kd” value by setting is: under setting [1], 23.6 nM; under setting [2], 49.4 nM.
With “GGGCAUAAUACAUGAGGAUCACCCAUGUCAGAAAGGGUAAUCAGAAGGUACUAUUAGAGAAAGAGUAAGGAUAUGAAUAUGCCC”, the “apparent Kd” value amounted to 973 nM under setting [3] and 103 nM under setting [4].
The like results for “ACGGAACAUGAGGAUCACCCAUGUAUCCGAAAUAUGGACUCACAGGAUAUCCAGAGUUGCCAAUCGGAGAAGGGUGACUCCAGA” were, in that order, 12.8 nM and 9.91 nM.
On to “CAUGGAACAUAGGAUAUCUCGCGGCUAGGCUGCAGAGAAGGAUGUACAUGAGGAUCACCCAUGUAUGAUCCAAU”, for which the “apparent Kd” value is, setting by setting: under setting [1], 18.9 nM; under setting [2], 28.2 nM.
Turning to “UUACAUACAAAGGUACAUGAGGAUCACCCAUGUUUGUUGGGAAGAAGGGUAACAAUACUACACAUACAGGAUAUUUCACAAAUA”, the “apparent Kd” value is, setting by setting: under setting [3], 48 nM; under setting [4], 31.3 nM.
Turning to “UGGUACUAGGGAGGAUAUGGGAAGAUACAUGAGGAUCACCCAUGUUUAAGAAUGCCGAGAGGCAACGAGAAGGCCCUAGUACCU”, the “apparent Kd” value worked out at 793 nM under setting [3] and 132 nM under setting [4].
For the sequence “AUACAUGAGGAUCACCCAUGUCGCAGGUUAAGGCCCAAACCGAGAAGGGAUUCGGUCAAGCCUAAUCAGGAUAUCGGUGGAGCC”, the “apparent Kd” value under setting [3] was found to be 93.4 nM and the “apparent Kd” value under setting [4] was determined as 62.1 nM.
